Consider 11 compounds from ChEMBL document CHEMBL2040750, “Hybrids of ravuconazole: synthesis and biological evaluation” (2012).

Type in all cases: functional
The test system of experiment [1] is Candida albicans. In words: Antifungal activity Candida albicans NCIM 3471 at 100 ug/disc by agar-well diffusion assay. The conditions noted are these: for zone of inhibition at 100 µg/disc: read-out: DIZ. In outline:
(§1)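 Agar-well diffusion screen against standard strains. Zone of inhibition is the read-out. Chloramphenicol, nystatin and ravuconazole were run as positive controls.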

Experiment [2] concerns Bacillus subtilis. In words: Antibacterial activity Bacillus subtilis NCIM 2250 at 100 ug/disc by agar-well diffusion assay. The conditions noted are these: for zone of inhibition at 100 µg/disc: read-out: DIZ. An outline of the steps:
as §1
In general terms: A growth-free zone around the sample is the usual read-out of agar diffusion tests.

Experiment [3] deals with Escherichia coli. In words: Antibacterial activity Escherichia coli NCIM 2109 after 24 hrs by NCCLS method. An outline of the steps: (§2)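 Broth microdilution MIC per NCCLS. Compounds dissolved in DMSO, serially diluted in growth medium, incubated at 37 °C. Read at 24 h for bacteria and 24–72 h for fungi. MIC90 taken as the first well with about 90% growth reduction relative to the drug-free well.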

Experiment [4] has as its system Escherichia coli. In words: Antibacterial activity Escherichia coli NCIM 2109 at 100 ug/disc by agar-well diffusion assay. As to conditions: for zone of inhibition at 100 µg/disc: read-out: DIZ. In outline:
as §1

Experiment [5] deals with Pseudomonas aeruginosa. In words: Antibacterial activity Pseudomonas aeruginosa NCIM 2036 at 100 ug/disc by agar-well diffusion assay. The conditions noted are these: for zone of inhibition at 100 µg/disc: read-out: DIZ. In outline: as §1
For experiment [6], the system named is Staphylococcus aureus. In words: Antibacterial activity Staphylococcus aureus NCIM 2079 at 100 ug/disc by agar-well diffusion assay. The conditions noted are these: for zone of inhibition at 100 µg/disc: read-out: DIZ. An outline of the steps:
as §1

The subject of experiment [7] is Aspergillus niger. In words: Antifungal activity Aspergillus niger NCIM 545 at 100 ug/disc by agar-well diffusion assay. As to conditions: for zone of inhibition at 100 µg/disc: read-out: DIZ. An outline of the steps: as §1
Experiment [8] concerns Candida albicans. In words: Antifungal activity Candida albicans NCIM 3471 after 24 to 72 hrs by NCCLS method. In outline:
as §2

The subject of experiment [9] is Pseudomonas aeruginosa. In words: Antibacterial activity Pseudomonas aeruginosa NCIM 2036 after 24 hrs by NCCLS method. An outline of the steps: as §2
The subject of experiment [10] is Bacillus subtilis. In words: Antibacterial activity Bacillus subtilis NCIM 2250 after 24 hrs by NCCLS method. In outline:
as §2

The test system of experiment [11] is Staphylococcus aureus. In words: Antibacterial activity Staphylococcus aureus NCIM 2079 after 24 hrs by NCCLS method. In outline:
as §2

Experiment [12] has as its system Aspergillus niger. In words: Antifungal activity Aspergillus niger NCIM 545 after 24 to 72 hrs by NCCLS method. In outline: as §2

Molecules are shown by their SMILES. Converted amounts (≈) assume the structure as drawn. The source made the active and inactive calls. The calls are words filed in the database; no cut-off is given here. Some results are limits rather than exact numbers.

For `O=[N+]([O-])c1ccc(/C(Cn2cncn2)=N\Nc2nc(-c3ccc(Br)cc3)cs2)cc1`, the “diameter of the inhibition zone (DIZ)” value in the experiment on Candida albicans [1], in the experiment with Bacillus subtilis [2], in the experiment on Staphylococcus aureus [6] and in the experiment with Aspergillus niger [7] was “inactive” each time. Further, the minimum inhibitory concentration (MIC) (in general, the least concentration at which growth counts as inhibited) against Escherichia coli [3] (NCIM 2109, 24 h) was greater than 64 µg/mL; against Pseudomonas aeruginosa [9] (NCIM 2036, 24 h), 64 µg/mL (≈ 132 µM). Moreover, the results for the zone of inhibition at 100 µg/disc in the experiment on Escherichia coli [4] and with Pseudomonas aeruginosa [5] were 11 mm and 19.8 mm, respectively. Moreover, the MIC result in the experiment with Candida albicans [8], with Bacillus subtilis [10], with Staphylococcus aureus [11] and with Aspergillus niger [12] was “inactive” each time.
For `O=[N+]([O-])c1ccc(-c2csc(N/N=C(/Cn3cncn3)c3ccc(F)cc3)n2)cc1`, the “diameter of the inhibition zone (DIZ)” value with Candida albicans [1], in the experiment with Bacillus subtilis [2], in the experiment on Pseudomonas aeruginosa [5] and in the experiment on Staphylococcus aureus [6] was “inactive” throughout. Further, the minimal inhibitory concentration (MIC) was greater than 64 µg/mL in the experiment with Escherichia coli [3] (NCIM 2109, 24 h) and greater than 64 µg/mL in the experiment on Aspergillus niger [12]. Besides, the zone of inhibition at 100 µg/disc in the experiment on Escherichia coli [4] was 10.9 mm; in the experiment on Aspergillus niger [7], 9.44 mm. Further, the MIC result in the experiment on Candida albicans [8], in the experiment on Pseudomonas aeruginosa [9], with Bacillus subtilis [10] and with Staphylococcus aureus [11] was “inactive” in each case.
On to `Fc1ccc(-c2csc(N/N=C(/Cn3cncn3)c3ccc(Cl)cc3)n2)cc1`, for which the zone of inhibition at 100 µg/disc with Candida albicans [1] stood at 19.1 mm; with Bacillus subtilis [2] it was 16.8 mm; in the experiment with Escherichia coli [4], 13.9 mm; in the experiment on Staphylococcus aureus [6], 25.7 mm; in the experiment on Aspergillus niger [7] it was 18.8 mm. Also, the MIC in the experiment on Escherichia coli [3] (NCIM 2109, 24 h) was greater than 64 µg/mL; in the experiment with Candida albicans [8], 32 µg/mL (≈ 77.5 µM); against Bacillus subtilis [10] (NCIM 2250, 24 h) it was 64 µg/mL (≈ 155 µM); with Staphylococcus aureus [11] (NCIM 2079, 24 h), 32 µg/mL (≈ 77.5 µM); against Aspergillus niger [12], 32 µg/mL (≈ 77.5 µM). For the same compound, in the experiment on Pseudomonas aeruginosa [5], the “diameter of the inhibition zone (DIZ)” value was “inactive”. For the same compound, the MIC result in the experiment on Pseudomonas aeruginosa [9] was “inactive”.
Consider `Fc1ccc(-c2csc(N/N=C(/Cn3cncn3)c3ccc(Br)cc3)n2)cc1`, for which the zone of inhibition at 100 µg/disc in the experiment with Candida albicans [1] worked out at 14.4 mm; in the experiment with Bacillus subtilis [2], 20.3 mm; with Staphylococcus aureus [6], 15.5 mm; in the experiment on Aspergillus niger [7], 11.9 mm. Also, the MIC result in the experiment on Escherichia coli [3] and in the experiment with Pseudomonas aeruginosa [9] was “inactive” in each case. In addition, the “diameter of the inhibition zone (DIZ)” value in the experiment with Escherichia coli [4] and in the experiment with Pseudomonas aeruginosa [5] was “inactive” in each case. The minimal inhibitory concentration (MIC) was 64 µg/mL (≈ 140 µM) against Candida albicans [8]; 32 µg/mL (≈ 70 µM) against Bacillus subtilis [10] (NCIM 2250, 24 h); 64 µg/mL (≈ 140 µM) in the experiment on Staphylococcus aureus [11] (NCIM 2079, 24 h); greater than 64 µg/mL in the experiment on Aspergillus niger [12].
Turning to `Clc1ccc(/C(Cn2cncn2)=N\Nc2nc(-c3ccc(Br)cc3)cs2)cc1`, the “diameter of the inhibition zone (DIZ)” value with Candida albicans [1], with Bacillus subtilis [2] and in the experiment with Escherichia coli [4] was “inactive” throughout. The MIC entry with Escherichia coli [3], in the experiment on Candida albicans [8] and with Bacillus subtilis [10] was “inactive” throughout. The zone of inhibition at 100 µg/disc was 23.9 mm in the experiment on Pseudomonas aeruginosa [5], 19.1 mm with Staphylococcus aureus [6] and 18.6 mm in the experiment with Aspergillus niger [7]. Moreover, the minimum inhibitory concentration (MIC) came to 32 µg/mL (≈ 67.5 µM) against Pseudomonas aeruginosa [9] (NCIM 2036, 24 h); 64 µg/mL (≈ 135 µM) against Staphylococcus aureus [11] (NCIM 2079, 24 h); 64 µg/mL (≈ 135 µM) in the experiment on Aspergillus niger [12].
For the compound `Fc1ccc(/C(Cn2cncn2)=N\Nc2nc(-c3cc(C(F)(F)F)cc(C(F)(F)F)c3)cs2)cc1`, the “diameter of the inhibition zone (DIZ)” value in the experiment on Candida albicans [1], in the experiment with Bacillus subtilis [2] and in the experiment on Staphylococcus aureus [6] was “inactive” each time. Also, the MIC is greater than 64 µg/mL with Escherichia coli [3] (NCIM 2109, 24 h); 32 µg/mL (≈ 62.2 µM) against Pseudomonas aeruginosa [9] (NCIM 2036, 24 h); 64 µg/mL (≈ 124 µM) in the experiment on Aspergillus niger [12]. In addition, the zone of inhibition at 100 µg/disc was found to be 14.9 mm in the experiment with Escherichia coli [4], 23.9 mm with Pseudomonas aeruginosa [5] and 13.8 mm in the experiment on Aspergillus niger [7]. The MIC entry in the experiment with Candida albicans [8], with Bacillus subtilis [10] and in the experiment with Staphylococcus aureus [11] was “inactive” throughout.
Turning to `O=[N+]([O-])c1ccc(-c2csc(N/N=C(/Cn3cncn3)c3ccc(Br)cc3)n2)cc1`, the “diameter of the inhibition zone (DIZ)” value in the experiment with Candida albicans [1], in the experiment with Bacillus subtilis [2], in the experiment on Pseudomonas aeruginosa [5], with Staphylococcus aureus [6] and in the experiment with Aspergillus niger [7] was “inactive” throughout. This compound also came in with an MIC against Escherichia coli [3] (NCIM 2109, 24 h) greater than 64 µg/mL. Further, in the experiment on Escherichia coli [4], the zone of inhibition at 100 µg/disc was 14 mm. The MIC entry in the experiment with Candida albicans [8], in the experiment on Pseudomonas aeruginosa [9], with Bacillus subtilis [10], in the experiment with Staphylococcus aureus [11] and in the experiment on Aspergillus niger [12] was “inactive” throughout.
On to `O=[N+]([O-])c1ccc(/C(Cn2cncn2)=N\Nc2nc(-c3cc(C(F)(F)F)cc(C(F)(F)F)c3)cs2)cc1`, for which the “diameter of the inhibition zone (DIZ)” value in the experiment on Candida albicans [1], with Bacillus subtilis [2], with Escherichia coli [4] and in the experiment with Aspergillus niger [7] was “inactive” in each case. The MIC result with Escherichia coli [3], with Candida albicans [8], in the experiment on Bacillus subtilis [10] and in the experiment with Aspergillus niger [12] was “inactive” throughout. For the same compound, the zone of inhibition at 100 µg/disc with Pseudomonas aeruginosa [5] is 16.8 mm; in the experiment on Staphylococcus aureus [6], 17.2 mm. The MIC in the experiment on Pseudomonas aeruginosa [9] (NCIM 2036, 24 h) was found to be 64 µg/mL (≈ 118 µM); in the experiment with Staphylococcus aureus [11] (NCIM 2079, 24 h), 64 µg/mL (≈ 118 µM).
Take `Clc1ccc(-c2csc(N/N=C(/Cn3cncn3)c3ccc(Br)cc3)n2)cc1`: the zone of inhibition at 100 µg/disc in the experiment with Candida albicans [1] was 16.2 mm; in the experiment with Bacillus subtilis [2] it was 17.3 mm; in the experiment with Pseudomonas aeruginosa [5] it was 21.7 mm; in the experiment on Staphylococcus aureus [6] it was 13.1 mm; in the experiment on Aspergillus niger [7], 16.7 mm. The MIC result in the experiment with Escherichia coli [3] was “inactive”. In the experiment on Escherichia coli [4], the “diameter of the inhibition zone (DIZ)” value is “inactive”. The MIC against Candida albicans [8] was 64 µg/mL (≈ 135 µM); with Pseudomonas aeruginosa [9] (NCIM 2036, 24 h), 32 µg/mL (≈ 67.5 µM); against Bacillus subtilis [10] (NCIM 2250, 24 h) it was 64 µg/mL (≈ 135 µM); with Staphylococcus aureus [11] (NCIM 2079, 24 h) it was greater than 64 µg/mL; against Aspergillus niger [12] it was 32 µg/mL (≈ 67.5 µM).
Turning to `C[C@@H](c1nc(-c2ccc(C#N)cc2)cs1)[C@](O)(Cn1cncn1)c1ccc(F)cc1F` [RAVUCONAZOLE], the values for the zone of inhibition at 100 µg/disc in the experiment on Candida albicans [1] and in the experiment on Aspergillus niger [7] were 28.6 mm and 20.2 mm, respectively. In addition, the “diameter of the inhibition zone (DIZ)” value in the experiment on Bacillus subtilis [2], in the experiment on Escherichia coli [4], with Pseudomonas aeruginosa [5] and in the experiment with Staphylococcus aureus [6] was “inactive” in each case. Moreover, the MIC entry in the experiment on Escherichia coli [3], with Pseudomonas aeruginosa [9], in the experiment on Bacillus subtilis [10] and in the experiment with Staphylococcus aureus [11] was “inactive” throughout. The minimal inhibitory concentration (MIC) stood at 1 µg/mL (≈ 2.29 µM) in the experiment on Candida albicans [8] and 32 µg/mL (≈ 73.1 µM) against Aspergillus niger [12].
Turning to `Fc1ccc(-c2csc(N/N=C(/Cn3cncn3)c3cc(C(F)(F)F)cc(C(F)(F)F)c3)n2)cc1`, the zone of inhibition at 100 µg/disc with Candida albicans [1] is 19.4 mm; with Bacillus subtilis [2], 9.77 mm; in the experiment with Pseudomonas aeruginosa [5] it was 22.9 mm; in the experiment on Staphylococcus aureus [6], 21.2 mm; with Aspergillus niger [7], 17.3 mm. The MIC entry in the experiment with Escherichia coli [3] is “inactive”. In the experiment on Escherichia coli [4], the “diameter of the inhibition zone (DIZ)” value was “inactive”. Besides, the MIC is greater than 64 µg/mL in the experiment with Candida albicans [8]; 16 µg/mL (≈ 31.1 µM) in the experiment on Pseudomonas aeruginosa [9] (NCIM 2036, 24 h); greater than 64 µg/mL against Bacillus subtilis [10] (NCIM 2250, 24 h); 64 µg/mL (≈ 124 µM) against Staphylococcus aureus [11] (NCIM 2079, 24 h); 32 µg/mL (≈ 62.2 µM) in the experiment with Aspergillus niger [12].
